The text below walks through data of ChEMBL document CHEMBL2396530, “In vitro and in vivo evaluation of polymethylene tetraamine derivatives as NMDA receptor channel blockers” (Bioorg Med Chem Lett, 2013).

What is called IC50 is the concentration that inhibits the measured activity by half.

Calls of active or inactive are those of the source. The rule behind the calls is not given here.

Assay [1] concerns Mus musculus. The assay is described as follows: Antithrombotic activity in photochemically-induced thrombosis C57B/L mouse model assessed as decrease in brain infarction size at 10 mg/kg, iv after 24 hrs. It is filed as functional, organism-based. Further details: dose 10 mg/kg.
The test system of assay [2] is Mus musculus. The assay is described as follows: Antithrombotic activity in photochemically-induced thrombosis C57B/L mouse model assessed as decrease in brain infarction size at 0.4 mg/kg, iv after 24 hrs. It is filed as functional, organism-based. More on the design: dose 0.4 mg/kg.
For assay [3], the target named is Glutamate NMDA receptor; GRIN1/GRIN2A (Homo sapiens, UniProt Q05586+Q12879). The assay is described as follows: Antagonist activity at recombinant GluN1/GluN2A receptor (unknown origin) expressed in Xenopus laevis oocytes assessed as inhibition of glycine/glutamate-induced inward current at -70mV by two-electrode voltage clamp assay. It is filed as cell-based, Oocyte. In outline:
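Xenopus oocytes injected with GluN1 plus GluN2A cRNA at 1:5 ratio (0.1–4 ng GluN1 plus 0.5–20 ng GluN2A). Two-electrode voltage clamp at -70 mV. Receptors activated by superfusing glycine and glutamate (10 µM). Inward currents recorded. Concentration–inhibition curves built from 5 concentrations per compound to give IC50.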

Assay [4] deals with Mus musculus. The assay is described as follows: Antithrombotic activity in photochemically-induced thrombosis C57B/L mouse model assessed as decrease in brain infarction size at 1 to 10 mg/kg, iv after 24 hrs. It is filed as functional, organism-based.

Chain of Glutamate NMDA receptor; GRIN1/GRIN2A (Q12879 whole entry, other chains not shown): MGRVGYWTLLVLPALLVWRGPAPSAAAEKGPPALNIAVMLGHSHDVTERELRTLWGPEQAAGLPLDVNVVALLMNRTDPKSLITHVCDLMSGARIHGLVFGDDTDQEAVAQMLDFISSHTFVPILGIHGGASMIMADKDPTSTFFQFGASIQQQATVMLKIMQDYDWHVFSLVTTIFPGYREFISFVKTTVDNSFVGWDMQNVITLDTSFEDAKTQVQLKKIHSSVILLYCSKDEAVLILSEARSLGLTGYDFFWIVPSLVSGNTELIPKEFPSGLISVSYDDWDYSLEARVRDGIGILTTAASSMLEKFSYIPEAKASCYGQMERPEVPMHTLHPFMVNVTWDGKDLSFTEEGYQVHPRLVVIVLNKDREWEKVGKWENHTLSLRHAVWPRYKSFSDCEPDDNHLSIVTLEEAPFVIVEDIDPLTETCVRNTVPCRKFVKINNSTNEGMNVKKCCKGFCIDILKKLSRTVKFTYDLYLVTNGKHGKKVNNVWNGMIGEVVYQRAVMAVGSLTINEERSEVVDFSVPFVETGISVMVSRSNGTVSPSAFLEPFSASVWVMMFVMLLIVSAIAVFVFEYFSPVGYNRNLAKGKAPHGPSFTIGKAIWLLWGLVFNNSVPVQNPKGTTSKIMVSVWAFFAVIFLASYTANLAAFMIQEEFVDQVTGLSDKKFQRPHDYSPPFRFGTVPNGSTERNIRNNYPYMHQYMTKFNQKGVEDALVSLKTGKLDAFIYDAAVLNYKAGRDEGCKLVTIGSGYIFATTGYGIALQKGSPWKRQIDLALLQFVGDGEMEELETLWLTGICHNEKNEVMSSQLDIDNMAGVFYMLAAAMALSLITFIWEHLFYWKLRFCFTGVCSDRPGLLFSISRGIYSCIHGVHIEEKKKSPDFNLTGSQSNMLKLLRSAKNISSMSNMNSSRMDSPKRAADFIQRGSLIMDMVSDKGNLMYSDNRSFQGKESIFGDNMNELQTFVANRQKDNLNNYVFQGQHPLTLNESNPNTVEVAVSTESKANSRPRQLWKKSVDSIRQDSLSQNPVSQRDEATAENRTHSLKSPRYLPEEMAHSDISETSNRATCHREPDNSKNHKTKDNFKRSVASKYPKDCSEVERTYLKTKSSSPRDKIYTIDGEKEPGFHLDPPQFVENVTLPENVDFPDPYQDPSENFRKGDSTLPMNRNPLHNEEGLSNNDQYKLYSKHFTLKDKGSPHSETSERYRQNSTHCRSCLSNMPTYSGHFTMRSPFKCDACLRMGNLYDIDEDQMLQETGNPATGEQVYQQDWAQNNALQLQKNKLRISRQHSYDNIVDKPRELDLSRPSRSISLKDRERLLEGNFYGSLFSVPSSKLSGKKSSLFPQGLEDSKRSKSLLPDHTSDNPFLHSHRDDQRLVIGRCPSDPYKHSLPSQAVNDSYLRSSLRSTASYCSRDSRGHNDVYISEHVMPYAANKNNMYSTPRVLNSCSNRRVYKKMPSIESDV

Take `CC12CC3CC(C)(C1)CC(N)(C3)C2`: the outcome in assay [1] was Active. Regarding `COc1ccccc1CNCCCCCNCCCCCCNCCCCCNCc1ccccc1OC`, in assay [2], the outcome was Active. The IC50 in assay [3] is 0.315 µM.

Take `c1ccc(C(CNCCCCCCNCCCCCCCCNCCCCCCNCC(c2ccccc2)c2ccccc2)c2ccccc2)cc1`: the result in assay [4] was inactive. Also, the IC50 in assay [3] worked out at 0.011 µM.

Regarding `COc1ccccc1CNCCCCCNCCCCCCCCCCNCCCCCNCc1ccccc1OC`, in assay [4], the result was inactive. Further, the IC50 in assay [3] was 0.0893 µM. On to `c1ccc(C(CNCCCCCCNCCCCCCCCCCCCNCCCCCCNCC(c2ccccc2)c2ccccc2)c2ccccc2)cc1`, for which the result in assay [4] was inactive. The IC50 in assay [3] is 0.0042 µM. On to `COc1ccccc1CNCCCCCCCCNCCCCCCNCCCCCCCCNCc1ccccc1OC`, for which, in assay [4], the result was inactive. For the same molecule, in assay [3], the IC50 is 0.257 µM.

As to `COc1ccccc1CNCCCCCCNCCCCCCCCNCCCCCCNCc1ccccc1OC` [METHOCTRAMINE], the result in assay [4] was inactive. Besides, the IC50 in assay [3] came out at 0.138 µM.
